Reference: ChEMBL document CHEMBL2331410, “Synthesis and Pharmacological Characterization of Two Novel, Brain Penetrating P2X7 Antagonists” (ACS Med Chem Lett, 2013)
Converted amounts (≈) assume the structure as drawn. The source made the active and inactive calls. The calls are words filed in the database; no cut-off is given here.

Columns and labels:
[1] = biological target: Sodium-dependent serotonin transporter (Rattus norvegicus, UniProt P31652); assay: Displacement of [3H]-Citalopram from SERT in rat brain after 60 mins by scintillation counting analysis; format: tissue-based
Chain of Sodium-dependent serotonin transporter (Rattus norvegicus, UniProt P31652) (P31652 whole entry): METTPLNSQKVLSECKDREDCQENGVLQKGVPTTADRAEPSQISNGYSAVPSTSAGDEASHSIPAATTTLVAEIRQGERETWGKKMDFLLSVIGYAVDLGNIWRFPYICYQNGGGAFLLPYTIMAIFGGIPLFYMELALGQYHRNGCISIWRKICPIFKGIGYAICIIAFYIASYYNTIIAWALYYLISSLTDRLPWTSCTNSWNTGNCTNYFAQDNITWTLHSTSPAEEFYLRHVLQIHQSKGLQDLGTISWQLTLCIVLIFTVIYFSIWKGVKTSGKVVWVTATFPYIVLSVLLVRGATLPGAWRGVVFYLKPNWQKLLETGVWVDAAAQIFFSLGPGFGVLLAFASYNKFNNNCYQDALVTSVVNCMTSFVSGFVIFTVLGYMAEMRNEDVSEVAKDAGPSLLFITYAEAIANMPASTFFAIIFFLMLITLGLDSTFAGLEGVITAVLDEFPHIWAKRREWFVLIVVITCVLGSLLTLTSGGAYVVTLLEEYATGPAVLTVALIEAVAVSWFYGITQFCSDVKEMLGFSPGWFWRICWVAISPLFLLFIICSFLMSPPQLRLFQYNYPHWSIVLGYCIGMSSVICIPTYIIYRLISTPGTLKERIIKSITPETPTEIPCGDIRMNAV

P2X purinoceptor 7 [2] = biological target: T1, P2X purinoceptor 7 (Homo sapiens, UniProt Q99572); assay: Displacement of [3H]-A804598 from human recombinant P2X7 receptor expressed in human 1321N1 cell membranes after 1 hr by […]
T1 sequence (Q99572 whole entry): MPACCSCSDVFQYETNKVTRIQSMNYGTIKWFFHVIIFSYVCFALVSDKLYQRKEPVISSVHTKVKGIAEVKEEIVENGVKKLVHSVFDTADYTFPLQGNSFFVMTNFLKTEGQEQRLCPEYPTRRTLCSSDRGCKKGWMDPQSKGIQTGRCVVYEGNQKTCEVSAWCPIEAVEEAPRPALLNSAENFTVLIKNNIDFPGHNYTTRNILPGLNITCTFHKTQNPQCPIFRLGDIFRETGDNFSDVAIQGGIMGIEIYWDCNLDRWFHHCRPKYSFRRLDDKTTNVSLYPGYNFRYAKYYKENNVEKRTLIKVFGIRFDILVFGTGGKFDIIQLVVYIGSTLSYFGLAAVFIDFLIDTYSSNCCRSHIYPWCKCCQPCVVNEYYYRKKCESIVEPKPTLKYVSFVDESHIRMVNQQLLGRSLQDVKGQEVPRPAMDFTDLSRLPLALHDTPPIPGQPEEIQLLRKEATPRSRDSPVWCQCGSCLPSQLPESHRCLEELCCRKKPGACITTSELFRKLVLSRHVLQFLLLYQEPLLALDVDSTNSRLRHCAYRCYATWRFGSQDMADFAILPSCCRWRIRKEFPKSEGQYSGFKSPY

P2X purinoceptor 7 [3] = biological target: T2, P2X purinoceptor 7 (Mus musculus, UniProt Q9Z1M0); assay: Antagonist activity at mouse P2X7 receptor assessed as inhibition of ATP-induced Ca2+ flux by FLIPR assay
T2 sequence (Q9Z1M0 whole entry): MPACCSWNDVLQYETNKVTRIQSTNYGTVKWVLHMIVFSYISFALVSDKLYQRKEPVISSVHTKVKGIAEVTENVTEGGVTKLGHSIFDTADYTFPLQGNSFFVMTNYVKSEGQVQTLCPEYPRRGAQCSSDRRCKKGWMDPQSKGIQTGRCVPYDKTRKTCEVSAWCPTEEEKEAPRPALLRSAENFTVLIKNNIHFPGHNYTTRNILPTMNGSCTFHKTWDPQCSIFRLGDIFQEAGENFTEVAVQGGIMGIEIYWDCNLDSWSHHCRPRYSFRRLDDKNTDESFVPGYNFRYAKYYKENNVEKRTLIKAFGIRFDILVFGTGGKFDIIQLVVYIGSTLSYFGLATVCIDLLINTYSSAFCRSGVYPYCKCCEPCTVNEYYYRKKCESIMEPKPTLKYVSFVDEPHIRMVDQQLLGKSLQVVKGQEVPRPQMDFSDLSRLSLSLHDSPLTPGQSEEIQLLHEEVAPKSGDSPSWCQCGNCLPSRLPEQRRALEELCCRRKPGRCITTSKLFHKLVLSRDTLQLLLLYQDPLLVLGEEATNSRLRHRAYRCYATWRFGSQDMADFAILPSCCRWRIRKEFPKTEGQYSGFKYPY

P2X purinoceptor 7 [4] = biological target: T3, P2X purinoceptor 7 (Rattus norvegicus, UniProt Q64663); assay: Antagonist activity at rat P2X7 receptor assessed as inhibition of ATP-induced Ca2+ flux by FLIPR assay
T3 sequence (Q64663 whole entry): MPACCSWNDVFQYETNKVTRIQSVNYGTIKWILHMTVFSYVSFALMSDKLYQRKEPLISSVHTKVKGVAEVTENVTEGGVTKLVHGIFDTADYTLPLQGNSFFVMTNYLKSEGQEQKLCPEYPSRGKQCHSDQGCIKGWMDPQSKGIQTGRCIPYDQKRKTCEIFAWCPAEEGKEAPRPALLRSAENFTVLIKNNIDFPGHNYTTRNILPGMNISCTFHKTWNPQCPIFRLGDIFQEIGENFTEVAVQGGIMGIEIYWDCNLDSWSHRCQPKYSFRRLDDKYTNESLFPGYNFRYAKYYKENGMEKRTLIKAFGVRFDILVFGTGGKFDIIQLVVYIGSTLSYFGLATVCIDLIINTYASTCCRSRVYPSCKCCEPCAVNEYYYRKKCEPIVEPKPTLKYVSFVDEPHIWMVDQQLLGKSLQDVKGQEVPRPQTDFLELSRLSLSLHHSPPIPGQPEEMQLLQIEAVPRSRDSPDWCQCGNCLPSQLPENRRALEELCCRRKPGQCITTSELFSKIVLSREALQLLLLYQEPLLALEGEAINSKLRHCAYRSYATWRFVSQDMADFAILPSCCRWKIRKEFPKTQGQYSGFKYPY

P2X purinoceptor 7 [5] = biological target: T1, P2X purinoceptor 7; assay: Antagonist activity at human recombinant P2X7 receptor expressed in human 1321N1 cells assessed as inhibition of BzATP-induced Ca2+ flux after 30 mins by FLIPR assay; format: cell-based
Rattus norvegicus [6] = species: Rattus norvegicus; assay: Ex-vivo SERT occupancy in Sprague-Dawley rat by autoradiographic analysis; format: functional
Rattus norvegicus [7] = assay: Ex-vivo P2X7 receptor occupancy in sc dosed Sprague-Dawley rat brain assessed as inhibition of [3H]A804598 binding after 120 mins by autoradiographic analysis; format: functional
Rattus norvegicus [8] = assay: Ex-vivo P2X7 receptor occupancy in Sprague-Dawley rat brain assessed as inhibition of [3H]A804598 binding at 10 mg/kg, sc by autoradiographic analysis; format: functional, organism-based; set-up: dose 10 mg/kg
Summary of the method: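 Single subcutaneous dose given to rats; P2X7 occupancy in brain was assessed ex vivo by autoradiography at several times after dosing, with plasma and brain drug levels measured in parallel. n = 3 per time point, mean ± SEM.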

[9] = Solubility of the compound at pH 7; format: physicochemical; details: buffer
[10] = Protein binding in rat brain; format: ADME, tissue-based; details: brain tissue, read-out: PB (converted)
[11] = Solubility of the compound at pH 2; format: physicochemical; details: buffer
[12] = Apparent permeability from basolateral to apical side in human Caco2 cells at 1 uM after […] by LC/MS/MS analysis; format: ADME, cell-based; details: Caco-2
[13] = Plasma protein binding in rat by equilibrium dialysis method; format: ADME, cell-free; details: read-out: PPB (converted)
[14] = Apparent permeability from apical to basolateral side in human Caco2 cells at 1 uM after 60 mins by LC/MS/MS analysis; format: ADME, cell-based; details: Caco-2
[15] = Extraction ratio in mouse liver microsomes at 1 uM by LC/MS/MS analysis; format: ADME, Microsome; details: read-out: ERH
[16] = Plasma protein binding in human by equilibrium dialysis method; format: ADME, cell-free; details: read-out: PPB (converted)
[17] = Extraction ratio in human liver microsomes at 1 uM by LC/MS/MS analysis; format: ADME, Microsome; details: read-out: ERH
[18] = Extraction ratio in rat liver microsomes at 1 uM by LC/MS/MS analysis; format: ADME, Microsome; details: read-out: ERH
[19] = Inhibition of rat nACHR
[20] = biological target: T4, Sodium-dependent dopamine transporter (Homo sapiens, UniProt Q01959); assay: Inhibition of human dopamine transporter
T4 sequence (Q01959 whole entry): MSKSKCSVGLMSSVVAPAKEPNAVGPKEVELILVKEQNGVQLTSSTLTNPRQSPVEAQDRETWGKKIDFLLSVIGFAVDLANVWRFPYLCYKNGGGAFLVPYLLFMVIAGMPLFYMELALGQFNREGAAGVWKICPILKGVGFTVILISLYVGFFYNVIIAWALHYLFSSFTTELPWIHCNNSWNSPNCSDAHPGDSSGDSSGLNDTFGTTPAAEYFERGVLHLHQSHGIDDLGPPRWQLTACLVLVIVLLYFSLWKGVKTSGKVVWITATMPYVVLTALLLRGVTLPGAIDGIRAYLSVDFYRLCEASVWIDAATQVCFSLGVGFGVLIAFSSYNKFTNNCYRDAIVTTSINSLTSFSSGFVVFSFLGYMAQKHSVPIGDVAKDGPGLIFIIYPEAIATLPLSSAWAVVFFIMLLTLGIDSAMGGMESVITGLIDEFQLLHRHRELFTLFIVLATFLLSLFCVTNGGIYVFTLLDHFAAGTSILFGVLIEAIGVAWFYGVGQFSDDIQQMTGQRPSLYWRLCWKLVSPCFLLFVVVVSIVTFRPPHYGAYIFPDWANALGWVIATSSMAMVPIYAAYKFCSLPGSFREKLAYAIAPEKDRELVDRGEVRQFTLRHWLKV

Rattus norvegicus [21] = species: Rattus norvegicus; assay: Inhibition of rat nACHR at 1 uM relative to control
[22] = biological target: T4, Sodium-dependent dopamine transporter; assay: Inhibition of human dopamine transporter at 1 uM relative to control
[23] = biological target: T5, Substance-K receptor (Homo sapiens) (UniProt P21452); assay: Inhibition of human NK2 receptor at 1 uM relative to control
T5 sequence (whole entry): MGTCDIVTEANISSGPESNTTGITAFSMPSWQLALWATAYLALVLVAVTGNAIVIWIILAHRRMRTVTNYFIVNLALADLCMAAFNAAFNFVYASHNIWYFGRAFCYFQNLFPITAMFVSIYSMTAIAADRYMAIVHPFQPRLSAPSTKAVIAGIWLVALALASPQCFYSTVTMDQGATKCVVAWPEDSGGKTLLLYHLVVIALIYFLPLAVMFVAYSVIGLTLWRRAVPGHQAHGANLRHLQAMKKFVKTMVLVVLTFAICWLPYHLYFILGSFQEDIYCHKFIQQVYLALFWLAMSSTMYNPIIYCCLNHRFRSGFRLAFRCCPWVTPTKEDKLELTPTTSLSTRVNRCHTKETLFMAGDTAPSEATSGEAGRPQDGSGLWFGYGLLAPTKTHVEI

P2X purinoceptor 7 [24] = biological target: T1, P2X purinoceptor 7; assay: Antagonist activity at P2X7 receptor in human whole blood assessed as inhibition of BzATP-induced IL1beta release incubated 30 mins prior to BzATP-challenge measured after 1.5 hrs by ELISA
P2X purinoceptor 7 [25] = biological target: T1, P2X purinoceptor 7; assay: Antagonist activity at P2X7 receptor in human PBMC assessed as inhibition of BzATP-induced IL1beta release incubated 30 mins prior to BzATP-challenge measured after 1.5 hrs by ELISA
[26] = biological target: Sodium-dependent serotonin transporter (Homo sapiens, UniProt P31645); assay: Displacement of [3H]-Citalopram from human SERT expressed in human HEK293 cells after 1 hr by scintillation counting analysis; format: cell-based
Chain of Sodium-dependent serotonin transporter (Homo sapiens, UniProt P31645) (P31645 whole entry): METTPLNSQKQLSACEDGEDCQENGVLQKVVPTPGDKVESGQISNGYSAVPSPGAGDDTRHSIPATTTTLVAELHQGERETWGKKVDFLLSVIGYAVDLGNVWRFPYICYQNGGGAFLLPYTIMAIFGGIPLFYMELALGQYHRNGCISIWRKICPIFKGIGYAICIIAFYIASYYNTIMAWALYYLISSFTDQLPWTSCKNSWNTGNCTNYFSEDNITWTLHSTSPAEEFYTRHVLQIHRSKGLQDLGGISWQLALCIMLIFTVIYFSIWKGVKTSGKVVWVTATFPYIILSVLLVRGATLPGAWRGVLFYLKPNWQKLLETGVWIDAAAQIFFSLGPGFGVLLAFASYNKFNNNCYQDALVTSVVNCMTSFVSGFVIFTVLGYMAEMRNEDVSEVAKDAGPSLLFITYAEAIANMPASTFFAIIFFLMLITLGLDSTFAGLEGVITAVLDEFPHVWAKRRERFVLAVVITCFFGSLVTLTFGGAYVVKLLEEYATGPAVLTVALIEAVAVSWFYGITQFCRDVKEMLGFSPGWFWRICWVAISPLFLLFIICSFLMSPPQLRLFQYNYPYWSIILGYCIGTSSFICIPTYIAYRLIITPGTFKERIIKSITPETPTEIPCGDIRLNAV

P2X purinoceptor 7 [27] = biological target: T3, P2X purinoceptor 7; assay: Antagonist activity at rat P2X7 receptor by radioligand binding assay
Rattus norvegicus [28] = assay: Ex-vivo P2X7 receptor occupancy in sc dosed Sprague-Dawley rat brain assessed as inhibition of [3H]A804598 binding after 15 mins by autoradiographic analysis; format: functional
Rattus norvegicus [29] = assay: Ex-vivo P2X7 receptor occupancy in Sprague-Dawley rat brain assessed as inhibition of [3H]A804598 binding at 30 mg/kg, sc after 2 hrs by autoradiographic analysis relative to control; format: functional; details: route subcutaneous
Summary of the method: (§1)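 Rat brain P2X7 occupancy by ex vivo autoradiography after one 30 mg/kg subcutaneous dose, followed over time. Plasma and brain drug levels were measured at the same time points. n = 3 per time point, mean ± SEM.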

Rattus norvegicus [30] = assay: Ex-vivo P2X7 receptor occupancy in Sprague-Dawley rat brain assessed as inhibition of [3H]A804598 binding at 30 mg/kg, sc by autoradiographic analysis; format: functional, organism-based; set-up: dose 30 mg/kg; summary of the method: as §1

SMILES	Ki [1]	Ki (P2X purinoceptor 7 [2])	IC50 (P2X purinoceptor 7 [3])	IC50 (P2X purinoceptor 7 [4])	solubility [9]	fraction unbound [10]	solubility [11]	fraction unbound [13]	hepatic extraction ratio at 1 µM [15]	fraction unbound [16]	hepatic extraction ratio at 1 µM [17]	hepatic extraction ratio at 1 µM [18]	IC50 (P2X purinoceptor 7 [24])	IC50 (P2X purinoceptor 7 [25])	Ki (P2X purinoceptor 7 [27])	further results
CN1CCc2c(cccc2C(=O)NCC2(N3CCN(c4ccccc4)CC3)CCCCC2)C1	20 nM	12.6 nM	79.4 nM	15.8 nM	90 µM (≈ 40.2 µg/mL)	0.024	95 µM (≈ 42.4 µg/mL)	0.044	0.9	0.165	0.9	0.86	200 nM	39.8 nM	0.794 nM	IC50 (P2X purinoceptor 7 [5]): 20 nM; ED50 (Rattus norvegicus [6]): 24 mg/kg; ED50 (Rattus norvegicus [7]): 0.3 mg/kg; Activity (Rattus norvegicus [8]): Active; Papp B→A at 1 µM [12]: 2.1 ×10⁻⁶ cm/s; Papp A→B at 1 h, 1 µM [14]: 11 ×10⁻⁶ cm/s; IC50 [19]: 910 nM; IC50 [20]: 290 nM; inhibition (Rattus norvegicus [21]): 54%; inhibition [22]: 93%; inhibition [23]: 68%; Ki [26]: 15.8 nM
O=C(NCC1(N2CCN(c3ccccc3)CC2)CCOCC1)c1cccnc1Sc1ccccc1	3160 nM	12.6 nM	31.6 nM	63.1 nM	31 µM (≈ 15.1 µg/mL)	0.017	400 µM (≈ 195 µg/mL)	0.029	> 0.93	0.022	> 0.95	> 0.92	200 nM	25.1 nM	2 nM	ED50 (Rattus norvegicus [28]): 2.5 mg/kg; Occ (Rattus norvegicus [29]): >50%; Activity (Rattus norvegicus [30]): Active
